NS3 helicase inh = HCV NS3 helicase inhibition; inhibition, % at 10.9 µM; NS3 helicase DNA unwinding, Cy5 molecular beacon fluorescence; AID 1800; 0.56% of 290,000 active;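 active = inhibition above the mean of all tested compounds plus 3 SD, set per campaign, cut at about 35% in these data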;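 note: 0% = DMSO wells and 100% = thioflavine S control wells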
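Material: hepatitis C virus NS3 helicase domain fragment enzyme; measured by: Cy5 fluorescence, 0 and 60 min reads; control set: DMSO and thioflavine S; incubation: 60 min unwinding reaction at 25 °C after ATP addition; read-out basis: % inhibition from 60/0 min fluorescence ratio, DMSO 0%, thioflavine S 100%; repeats: singlicate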
M18AAP inhibitor = PfM18AAP enzyme inhibition; recombinant PfM18AAP, H-Glu-NHMec fluorogenic cleavage; 1.2% of 290,000 active; inhibition, % at 7.35 µM; AID 1822;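 active = inhibition above the campaign mean inhibition over all tested compounds plus 3 SD, cut at about 28% in these data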;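 note: 0% = plate median of test compound wells and 100% = 2 mM ZnCl2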
CHOP inhibitor = inhibitors of CHOP induction in ER stress response; CHO-K1 CHOP-promoter luciferase, tunicamycin-induced, 15-18 h; inhibition, % at 10 µM; 3.8% of 220,000 active; AID 2732;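 active = compounds that reduced the stress-induced luciferase reporter signal by more than about 70% of percent inhibition, limit read from the data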;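 note: 0% = tunicamycin plus vehicle and 100% = wells without tunicamycin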
CHOP UPR activ = activators of apoptotic arm of unfolded protein response (CHOP); AID 449763; CHO-CHOP luciferase reporter, UPR activation, luminescence; percent of tunicamycin response over DMSO baseline; 0.34% of 330,000 active; activation, % at 10 µM;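 active = at 10 µM dose, activation of 40% or more, normalized to positive control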;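 note: 100% = tunicamycin at 10 µg/mL and 0% = DMSO alone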
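System: CHO-CHOP luciferase reporter cell line | Buffer or medium: F12 medium containing 10% fetal bovine serum | Doses: One dose, 10 µM in 0.5% DMSO | Times: 6 h compound exposure at 37 °C after overnight seeding | Signal: Luciferase luminescence | Read-out: % activation vs tunicamycin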
p97 ATPase inh = inhibitors of human p97 ATPase; P55072; recombinant p97 ATPase, Kinase-Glo ATP luminescence, 3 h; inhibition, % at 8 µM; 0.42% of 220,000 active; AID 1481; in the data active = inhibition above about 15%;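 note: 0% = DMSO vehicle and 100% = wells lacking enzyme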
Target sequence (P55072 whole entry, looked up): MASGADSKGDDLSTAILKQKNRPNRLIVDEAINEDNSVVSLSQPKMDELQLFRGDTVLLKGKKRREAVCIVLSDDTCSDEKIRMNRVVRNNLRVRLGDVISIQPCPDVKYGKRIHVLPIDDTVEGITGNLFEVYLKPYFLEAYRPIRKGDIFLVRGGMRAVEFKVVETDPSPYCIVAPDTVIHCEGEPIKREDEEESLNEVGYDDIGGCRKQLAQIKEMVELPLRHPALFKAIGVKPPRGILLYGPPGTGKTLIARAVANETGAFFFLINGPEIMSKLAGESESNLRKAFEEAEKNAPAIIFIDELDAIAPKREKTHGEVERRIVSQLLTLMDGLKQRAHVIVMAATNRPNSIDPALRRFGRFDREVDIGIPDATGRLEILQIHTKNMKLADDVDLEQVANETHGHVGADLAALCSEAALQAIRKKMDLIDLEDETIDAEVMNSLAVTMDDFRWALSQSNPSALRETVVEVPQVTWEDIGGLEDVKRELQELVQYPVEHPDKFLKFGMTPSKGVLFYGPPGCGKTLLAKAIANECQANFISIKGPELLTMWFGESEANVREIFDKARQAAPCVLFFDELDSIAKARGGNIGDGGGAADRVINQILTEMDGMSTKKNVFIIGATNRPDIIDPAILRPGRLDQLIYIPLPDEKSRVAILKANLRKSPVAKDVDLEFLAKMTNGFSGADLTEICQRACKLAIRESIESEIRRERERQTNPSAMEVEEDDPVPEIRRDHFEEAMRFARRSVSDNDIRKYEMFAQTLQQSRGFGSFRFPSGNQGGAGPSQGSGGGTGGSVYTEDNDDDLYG
UPR XBP1 act = adaptive UPR (XBP1) activation | CHO-XBP1 luciferase reporter, IRE1-XBP1 UPR activation, luminescence; percent of tunicamycin response, DMSO as zero | activation, % at 20 µM | 0.33% of 330,000 active;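 active = versus positive control, 20 µM dose yields 30% or more activation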;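 note: 100% = tunicamycin at 10 µg/mL and 0% = DMSO only wells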
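Material: CHO-XBP1 cells stably carrying IRE1-XBP1-driven luciferase reporter / Amount: 1000 cells per well / Compound: 20 µM, 1% DMSO / Times: 6 h treatment, 37 °C / Detection: luciferase luminescence / Measure: % activation of reporter signal versus tunicamycin and DMSO controls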
CHOP inh conf = confirmation of CHOP induction inhibitors; CHO-CHOP promoter luciferase reporter, tunicamycin-induced, luminescence; shares compounds with CHOP inhibitor; inhibition, % at 10 µM; 45% of 2,100 active;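 active = mean of three repeat readings of reporter signal inhibition above a set limit, cut at about 70% in these data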;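 note: 0% = tunicamycin plus vehicle and 100% = wells lacking tunicamycin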
The depositor's hits bear a star; · = no result shown. Compounds with a hit are over-represented: about 4.5% of the library has one in this group of screens.

SMILES	NS3 helicase inh	M18AAP inhibitor	CHOP inhibitor	CHOP UPR activ	p97 ATPase inh	UPR XBP1 act	CHOP inh conf
Cc1ccc(-c2nc3cc(N)ccc3o2)cc1	-0.5	-0.3	101.5*	-1.2	2.7	-1.8	59.5
Cc1c(C(=O)Nc2ccc3oc(-c4cccnc4)nc3c2)oc2ccccc12	3.9	-3.7	99.8*	-1.4	5.6	9.2	-5.1
Cc1ccc(Nc2nc(N)c([N+](=O)[O-])c(NCc3ccco3)n2)cc1	-63.9	-4.2	101.2*	6.2	8.4	5.1	24.1
O=C(NCCCc1ccc(F)cc1)C1CCC(=O)N(CC2CCCCC2)C1 (centres undefined)	-0.4	-9.9	·	0.7	·	-3.8	·
CCCCS(=O)(=O)/C=C\C=C/S(=O)(=O)CCCC	-6.2	-42.3	·	-12.3	8.7	-10.2	126.9*
CC(C)(C)c1cc(S(=O)(=O)CCc2ccccn2)cc(C(C)(C)C)c1F	-8.9	4.2	97.2*	1.9	-4.5	1.2	130.7*
O=C(COC(=O)c1ccc(Cl)cc1Cl)Nc1cccc(S(=O)(=O)NC2=NCCC2)c1	·	·	·	0.1	·	-3.5	·
N#CCCN(Cc1cccnc1)C(=O)c1sc2cc(F)ccc2c1Cl	-3.4	1.1	2.2	-1.7	-1.2	-4.4	·
Cc1ccc(CN2C(=O)N/C(=C/c3ccc4c(c3)n(C)c(=O)n4C)C2=O)cc1	11.2	7.5	106.3*	0.4	1.0	2.6	55.4
CC(C)(C)c1cc(OC(=O)c2ccccc2F)ccc1O	-1.9	6.0	104.9*	1.3	0.4	-0.2	16.9
O=C(N/N=C/c1cccs1)c1cc(-c2ccc(Cl)s2)[nH]n1	17.3	5.9	·	0.4	·	-1.8	·
CC(C)c1nnc(N2C(=O)c3oc4ccccc4c(=O)c3C2c2ccco2)s1 (centres undefined)	5.9	4.0	111.6*	0.3	-8.1	0.7	110.0*
CSC(SC)=C(C#N)C(=O)c1ccccc1	-2.5	-12.6	106.7*	38.6	-4.4	-8.3	102.0*
CCOC(=O)C1(C)C=C(Nc2ccc(OC)cc2)C(=O)N1c1ccc(OC)cc1 (centres undefined)	3.0	-0.3	10.0	-2.0	4.5	0.7	·
Cc1ccc(S(=O)(=O)N/N=C\c2cn(-c3ccccc3)nc2-c2ccccc2)cc1	0.9	-0.2	96.7*	3.8	2.3	-3.4	5.4
CC(OC(=O)CC1CCCCC1)C(=O)Nc1cccc(C#N)c1 (centres undefined)	·	·	·	-1.5	·	0.6	·
Oc1[nH]c2ccccc2c1N=NC(=S)NCCc1ccccc1	-3.8	-1.9	104.8*	·	3.1	·	75.6*
C=CCN1/C(=C2/SC(=S)N(C)C2=O)Sc2ccccc21	6.5	1.4	·	3.3	·	-0.1	·
CN(CC(=O)Nc1ccc(Cl)c(C(F)(F)F)c1)C(=O)c1cc(=O)c2ccccc2o1	·	·	·	0.3	·	-2.9	·
CCc1ccc(/C(C)=N/NS(=O)(=O)c2ccc(OC)cc2)s1	-6.7	5.4	·	0.8	·	-1.8	·
Nc1c(C(=O)N/N=C/c2ccc(Cl)cc2)cnn1-c1ccccc1	-17.5	-0.5	19.2	4.6	-1.7	-1.7	·
CC(=O)c1ccc(N2CCC(c3cc(-c4ccc(Cl)cc4)n[nH]3)CC2)c([N+](=O)[O-])c1	-4.6	-7.3	60.7	8.1	-2.7	6.2	·
COc1cccc2sc(NC(=O)c3ccc(Br)s3)nc12	-1.6	-1.0	104.2*	1.4	-2.5	6.9	47.6
CNC(=O)c1c(NC(=O)c2cc(-c3cc(C)c(C)cc3O)n[nH]2)sc2c1CCCC2	-1.5	4.9	102.7*	16.8	6.0	50.2*	-5.7
Cc1cc(C)c(C#N)c(N2CCCC(C(N)=O)C2)n1 (centres undefined)	0.1	-5.1	7.3	0.2	5.5	-1.2	·
SMILES	NS3 helicase inh	M18AAP inhibitor	CHOP inhibitor	CHOP UPR activ	p97 ATPase inh	UPR XBP1 act	CHOP inh conf
O=C1c2c(O)cc(O)cc2OC(c2ccc(O)c(O)c2)C1O (centres undefined)	·	·	-10.4	·	·	·	·
O=c1c(Cl)c(N/N=C/c2ccc(Cl)cc2)cnn1-c1ccccc1	0.5	-0.6	101.6*	1.7	-0.1	1.8	59.4
CCOC(=O)c1ccc(NC(=O)NNC(=O)CCc2ccc(OC)cc2)cc1	5.9	-0.6	·	0.1	·	-2.3	·
CC1(C)CC(=O)c2cc3c(N)c(C(=O)NCc4ccccc4)sc3nc2C1	3.3	0.8	48.0	1.9	-1.4	-1.6	·
CCN(C(=O)COC(=O)c1ccccc1Cc1ccccc1)C1CCS(=O)(=O)C1 (centres undefined)	·	·	·	1.0	·	-1.4	·
Cc1sc(NC(=O)Cn2c(=O)oc3ccccc32)nc1-c1ccc(Cl)cc1	-5.4	-1.9	98.3*	0.1	4.0	-2.8	33.6
CC(C)(C)C1C/C(=C/c2ccccn2)C(=O)/C(=C/c2ccccn2)C1 (centres undefined)	-9.3	-0.1	108.7*	-8.9	0.4	-7.4	137.3*
COc1ccc(NC(=O)C2CC(=O)N=C(N)S2)cc1 (centres undefined)	5.2	2.5	-17.9	2.1	6.2	-1.1	·
O=C(/C=C/c1cccc([N+](=O)[O-])c1)c1ccco1	-7.3	24.1	·	2.3	·	-0.7	·
CCCc1ccc(C(=O)NNC(=O)c2ccc(Br)cc2)cc1	-6.0	1.9	98.8*	-0.1	5.4	-2.4	41.9
C=CCn1c(SCC(=O)NC(=O)NCc2ccco2)nc2sc(C)c(C)c2c1=O	-0.3	-4.8	104.4*	2.1	-2.7	2.3	30.1
CC12CCC(C(=O)N3CCCc4ccccc43)(OC1=O)C2(C)C (centres undefined)	-2.6	-2.7	-2.2	15.9	0.1	-1.4	·
CCOP(=O)(OCC)c1nc(/C=C/c2ccccc2)oc1NCc1ccccc1	-0.1	-8.5	38.1	-1.7	-9.2	-3.4	·
Cc1cccc(NC(=O)CCC(=O)c2cccs2)n1	·	·	·	3.4	·	-0.1	·
CCCc1ccc(O)c(N=Cc2cc(Br)cc(OCC)c2O)c1	12.7	19.3	97.2*	-0.1	6.5	-1.6	109.7*
O=C(N/N=C/c1ccncc1)c1cc2c(ccc3ccccc32)o1	-13.7	-0.3	108.6*	-0.5	1.8	-2.6	-56.1
CC(C)C[C@H](NC(=O)c1nc[nH]c1C(=O)N1CCN(C(=O)OC(C)(C)C)CC1)C(=O)OC(C)(C)C	8.9	4.8	-5.0	1.6	-3.3	-2.2	·
CCSC1=NC2(CCCCC2)Nc2sc3c(c21)CCCC3	5.7	-4.2	105.1*	3.7	2.2	1.7	4.0
CCn1c(C)cc2c(c1=O)C(c1ccccc1)C(C(=O)OC)=C(N)O2 (centres undefined)	-3.4	0.0	18.9	-0.3	3.1	-1.7	·
COc1ccc(/C=C2/SC(=O)N(CC(=O)NCCC(C)C)C2=O)cc1OC	8.2	4.9	100.4*	1.3	1.9	2.5	-34.5

Source: PubChem BioAssay
